Experimental data published in paper PMC4096040 (The Journal of endocrinology, 2012).

Legend:
INS-1 cells [1] = experiment: Mitochondrial cytochrome c release; type: cell-based; conditions: 18.25 μM t-BHP alone, 72 h, Fig. 4A
Summary of the method: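 INS-1 cells (100 000/well) were left untreated, given 18.25 μM t-BHP alone, or given t-BHP with 10 μM test compound for 72 h. They were processed according to the kit protocol, with cytochrome c labelled by FITC and nuclei by DAPI. Fluorescence microscopy followed, scoring loss of green signal as cytochrome c release.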

INS-1 cells [2] = experiment: Pan caspase activity; type: cell-based; conditions: 18.25 μM t-BHP alone, compared with the control group, Fig. 4C
INS-1 cells [3] = experiment: JC-1 Mitochondrial Membrane Potential Assay; type: cell-based; conditions: 18.25 μM t-BHP alone, 48 h, Fig. 2C
[4] = tested on: NEP 24.11, known as neprilysin; conditions: products include GLP1(28–36)amide; ref Hupe-Sodmann et al. 1995; cited from earlier work
[5] = tested on: diaminopeptidyl peptidase-4 (DPP4); conditions: removal of the N-terminal two amino acids; ref Lovshin & Drucker 2009; cited from earlier work

CC(C)(C)OO [t-BHP, tert-butyl hydro-peroxide]
cytochrome c release, stressor alone (INS-1 cells [1]): stimulated cytochrome c release | caspase activity, stressor alone (INS-1 cells [2]): significant increase in caspase-3 activity | mitochondrial potential, stressor alone (INS-1 cells [3]): loss of mitochondrial potential

GLP1(7–36)amide: 30 amino acid insulinotropic form of GLP1, known GLP1 receptor agonist
cleavage by NEP 24.11 [4]: cleaves GLP1(7–36)amide into several smaller peptides | T1/2 of modification to GLP1(9–36)amide by DPP4 [5]: 1 to 2 min
